# In the library only some 2.4% were active in any assay of this set; here they are far more common.
# PREPL inh: PREPL enzyme inhibitors, primary screen, biochemical, fluorescence polarization. recombinant PREPL, fluorescence polarization activity-based probe. inhibition, % at 5.96 µM. 320,000 compounds, 0.68% hits. AID 2751, 2010; in the data active = inhibition above about 43%;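 also: 0% = enzyme with DMSO and 100% = wells lacking enzyme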
# Target sequence (Q4J6C6 whole entry, looked up): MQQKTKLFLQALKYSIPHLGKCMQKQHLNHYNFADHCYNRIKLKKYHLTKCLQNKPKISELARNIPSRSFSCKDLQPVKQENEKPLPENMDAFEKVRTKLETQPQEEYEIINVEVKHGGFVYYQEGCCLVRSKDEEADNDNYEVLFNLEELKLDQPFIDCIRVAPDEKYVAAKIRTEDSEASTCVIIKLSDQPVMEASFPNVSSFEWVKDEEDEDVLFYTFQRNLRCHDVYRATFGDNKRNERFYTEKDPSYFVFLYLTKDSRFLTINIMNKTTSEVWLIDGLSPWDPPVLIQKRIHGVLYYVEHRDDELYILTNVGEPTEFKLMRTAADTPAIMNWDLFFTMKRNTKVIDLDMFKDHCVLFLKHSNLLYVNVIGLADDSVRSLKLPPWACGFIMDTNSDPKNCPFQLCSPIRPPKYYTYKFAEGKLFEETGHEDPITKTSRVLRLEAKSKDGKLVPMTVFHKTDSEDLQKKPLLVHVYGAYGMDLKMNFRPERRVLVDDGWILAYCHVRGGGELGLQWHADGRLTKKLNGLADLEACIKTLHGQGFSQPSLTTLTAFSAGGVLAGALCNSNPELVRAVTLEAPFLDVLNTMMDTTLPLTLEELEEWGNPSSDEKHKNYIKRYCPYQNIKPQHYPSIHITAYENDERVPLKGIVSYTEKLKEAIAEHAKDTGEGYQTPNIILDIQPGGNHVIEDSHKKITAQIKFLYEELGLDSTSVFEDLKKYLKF
# TbMetRS inhib: T. brucei MetRS inhibitors, primary screen, biochemical, luminescence; purified T. brucei MetRS, ATP depletion, Kinase-Glo luminescence; inhibition, % at 11.9 µM; 360,000 compounds, 0.4% hits; AID 624268, 2012;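 active = inhibition above a per-plate cutoff of the control wells' mean inhibition plus 3 SD, cut at about 5.5% in these data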;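 also: 0% = DMSO wells median and 100% = median of wells with control inhibitor compound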
#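 Dosing: 11.9 µM single point; system: parasite MetRS enzyme; technique: luminescence of leftover ATP; times: 15 min enzyme-compound preincubation, 2 h reaction, 10 min detection, 25 °C; replicates: each compound tested once; read-out basis: percent inhibition relative to median high and low control wells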
# Rpn11 block: Rpn11 (PSMD14) deubiquitinase inhibitors, primary screen, biochemical, fluorescence polarization, uHTS; 26S proteasome non-ATPase regulatory subunit 14 (Homo sapiens), O00487; human 26S proteasome, Ub4-pepOG fluorescence polarization; 20S core pre-blocked with epoxomicin; inhibition, % at 20 µM; 360,000 compounds, 0.59% hits; AID 588493, 2011;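 active = inhibition at 20 µM, scaled to each plate's controls, above about 33%, limit read from the data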
# CSN inh: inhibitors of CSN-mediated cullin deneddylation, primary screen, biochemical, fluorescence polarization, uHTS. COP9 signalosome complex subunit 5 (Homo sapiens), Q92905. Purified CSN, SCF-Nedd8-OG deneddylation. inhibition, % at 12.5 µM. 360,000 compounds, 0.38% hits;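 active = pattern-corrected inhibition above about 35%, with an unprinted fluorescence ratio check between 0.5 and 1.5, limit read from the data, passing the limit was not always enough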;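 also: 0% = enzyme with substrate and 100% = substrate without enzyme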
#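 Material: purified human Csn5 enzyme expressed in HEK293T cells / Medium: Tris buffer pH 7.5, NaCl, DTT, Tween-20, trehalose, ovalbumin / Compound dosing: 12.5 µM single point / Schedule: 90 min incubation of compound, enzyme and substrate at room temperature / Signal: fluorescence polarization of the substrate / Control set: no-enzyme wells high, enzyme-with-substrate wells low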
# HNF4A DNA FP: change in binding of human HNF4A to DNA, primary screen, biochemical, fluorescence polarization, FITC-DNA; 1 h; Hepatocyte nuclear factor 4-alpha (Homo sapiens), P41235; 360,000 compounds, 0.3% hits; activity change, % at 10 µM; in the data active = activity change above about 30%, passing the limit was not always enough
# Neddyl block: inhibitors of cullin neddylation, primary screen, biochemical, TR-FRET, uHTS, NAE and Ubc12; NEDD8-conjugating enzyme Ubc12 (Homo sapiens) + NEDD8-activating enzyme E1 regulatory …; inhibition, % at 25 µM; 360,000 compounds, 0.58% hits; AID 651699, 2012; in the data active = inhibition above about 36%
# Neddyl inh conf: blockade of NEDD8 conjugation to cullin – biochemical, TR-FRET, single concentration, confirmation | 1,800 compounds, 13% hits | TR-FRET cullin neddylation biochemical assay | AID 652217, 2013 | calls only at 25 µM | shares compounds with Neddyl block; in the data active = inhibition above about 40%;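 also: neddylation substrate is the cullin 1 ring ligase complex with SKP2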
# CSN5 deneddyl: Csn5 deneddylation inhibitors, confirmation, biochemical, fluorescence polarization, single concentration, SCF-Nedd8OG substrate | inhibition, % at 16.6 µM | shares compounds with CSN inh | Csn5 deneddylation of SCF-Nedd8OG, 90 min | 540 compounds, 62% hits | AID 720654, 2013; in the data active = inhibition above about 50%;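 also: 0% = DMSO with enzyme and 100% = no enzyme wells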
# MMP2 cntr CSN: MMP-2 protease inhibition counter-screen, confirmation, counter-screen for CSN deneddylation inhibitor project, biochemical, fluorescence, single concentration. recombinant MMP-2, FRET substrate fluorescence, 60 min. inhibition, % at 16.6 µM. shares compounds with CSN inh. 540 compounds, 33% hits;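 active = corrected plate-normalized z-score of 5 or more, or -5 or less, or inhibition of 15% or more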;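 also: plate controls were DMSO wells with enzyme for no effect and buffer wells lacking MMP-2 for full effect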
# Thrombin counter: thrombin (bovine) inhibition, counter-screen for CSN hits; shares compounds with CSN inh; bovine thrombin cleavage of Ub4-pepOG, fluorescence polarization; inhibition, % at 16.6 µM; 540 compounds, 49% hits;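 active = inhibition at or above a set limit, with a fluorescence interference ratio between 0.5 and a set maximum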
# Active calls of the source: *; i = inactive; nt = no result given; + = active, no number.
SMILES,PREPL inh,TbMetRS inhib,Rpn11 block,CSN inh,HNF4A DNA FP,Neddyl block,Neddyl inh conf,others
CC(=O)CC(c1ccc2c(c1)OCO2)c1c(O)c2ccccc2oc1=O (configuration not stated),nt,0.0,-1.8,-4.1,-2.2,3.9,nt,
O=C1CN=C(c2ccc[nH]2)c2cc(Cl)ccc2N1,-10.0,-0.4,3.6,-8.4,2.4,39.1*,+,
CCC(=NCC1CCCO1)c1c(O)n(-c2ccc(OC)cc2)c(=O)[nH]c1=O (configuration not stated),2.8,-0.4,-5.2,-3.5,2.4,-11.1,nt,
O=C(N/N=C/c1c(O)n(CCc2ccccc2)c(=O)[nH]c1=O)c1ccncc1,4.2,0.5,-1.6,-0.6,11.8,12.0,nt,
CCn1c(O)c(/C=N/NC(=O)c2ccccc2)c(=O)[nH]c1=S,0.0,-0.3,5.2,6.5,-3.2,60.3*,i,
O=C1NC(=O)N(c2ccc3c(c2)OCO3)C(=O)/C1=C/c1ccc(N2CCCCC2)o1,13.5,0.1,nt,141.1,162.5,-8.8,nt,
CN(C)C(=O)Oc1c(Cl)cc(Cl)c2ccccc12,-2.4,-1.6,0.7,1.9,-0.5,-17.8,nt,
COc1ccccc1Cn1c(SCC(=O)C(C)(C)C)nc2cc(C(=O)N3CCC4(CC3)OCCO4)ccc2c1=O,-3.0,nt,nt,nt,nt,nt,nt,
CN(C)C(=O)Oc1ccc(Cl)c2cccnc12,4.3,1.4,0.8,117.6,3.1,42.5*,i,
O=C(c1ccncc1)C12CN3CN(CN(C3)C1)C2,5.2,0.6,2.5,-0.5,0.2,10.2,nt,
C[n+]1ccc(-c2ccccc2)c2ccccc21,9.0,0.4,-3.3,0.0,3.6,27.9*,+,
CCCCCCC(=O)N/N=C/c1c(O)n(C2CC2)c(=S)[nH]c1=O,0.3,0.3,2.4,3.2,-0.9,55.9*,i,
O=C1CN=C(c2ccc(Br)cc2)c2oc3ccccc3c2N1,-2.0,-0.9,3.0,3.2,2.6,40.5*,i,
O=C1NC(=O)N(Cc2ccco2)C(=O)/C1=C\c1cccn1CCOc1ccc(Cl)cc1,-16.9,0.0,6.4,22.2,3.6,4.4,nt,
CCOc1cccc(N2C(=O)/C(=C/c3ccco3)C(=O)NC2=S)c1,-0.1,-1.1,nt,39.1*,-45.2,-14.2,nt,MMP2 cntr CSN=34.0*;Thrombin counter=9.8
Cc1cc(N(CCCl)CCCl)ccc1C=NNC(=O)c1cccnc1,nt,-0.3,-4.9,0.5,-1.9,38.6*,i,
CN(C)c1ccc(/C=C2/C(=O)NC(=O)N(Cc3ccco3)C2=O)cc1,-7.5,-0.2,4.8,30.0,-9.0,-2.2,nt,

# Compound activity deposited in PubChem BioAssay by several laboratories.
